Assay outcomes (PubChem)
The list is not random: actives were taken first. Their share in the collection is about 1.1%.
DTT redox prof: compounds producing H2O2 with reducing agent – biochemical, NIH compound library profiling, artefact control for MLSCN library redox annotation, primary screen | DTT-dependent redox cycling H2O2, phenol red/HRP absorbance; 100% = 100 µM peroxide control, 0% = buffer | activation, % at 10 µM | hit rate 0.03% among 200,000 | AID 878, 2007;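 active = activation of at least 50% relative to the plate's high and low controls in the primary single-dose screen; inactive = activation below 50%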;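 also: compound incubated with DTT at 0.8 mM final as the reducing agent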
Diaph act CS: compounds boosting diaphorase resazurin reduction – biochemical, uHTS, resorufin fluorescence, counter-screen for diaphorase-coupled primary assays, primary screen | activation factor at 20 µM | AID 1229, 2008 | hit rate 0.005% among 190,000 | Diaphorase/resazurin coupled assay, 16 min; active compounds read high; 1 = vehicle wells, 0 = NADH-free wells;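 active = diaphorase activity raised at least twofold by the compound at 20 µM; inactive = activation factor below 2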
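Material: purified diaphorase enzyme from Clostridium kluyveri; Also added: 0.114 mM NADH and 0.1 mM resazurin, final amounts; Doses: single compound dose of 20 µM, 1% DMSO final; Times: 16 min enzyme reaction, ambient temperature; Detection: resorufin fluorescence, excitation 544 nm, emission 590 nm; Measure: increased resorufin signal from activators or reducing compounds.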
PMI activator: activators of human PMI, primary screen, biochemical, fluorescence intensity, near-Km mannose 6-phosphate. AID 1214, 2008. purified human PMI, coupled resazurin fluorescence, 20 min; active compounds read high; 1 = vehicle control, 0 substrate-free wells. Mannose-6-phosphate isomerase (Homo sapiens), P34949. activation factor at 20 µM. hit rate 0.005% among 190,000;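 active = activation factor of 2 or more at 20 µM, relative to plate controls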
Target sequence (P34949 whole entry, looked up): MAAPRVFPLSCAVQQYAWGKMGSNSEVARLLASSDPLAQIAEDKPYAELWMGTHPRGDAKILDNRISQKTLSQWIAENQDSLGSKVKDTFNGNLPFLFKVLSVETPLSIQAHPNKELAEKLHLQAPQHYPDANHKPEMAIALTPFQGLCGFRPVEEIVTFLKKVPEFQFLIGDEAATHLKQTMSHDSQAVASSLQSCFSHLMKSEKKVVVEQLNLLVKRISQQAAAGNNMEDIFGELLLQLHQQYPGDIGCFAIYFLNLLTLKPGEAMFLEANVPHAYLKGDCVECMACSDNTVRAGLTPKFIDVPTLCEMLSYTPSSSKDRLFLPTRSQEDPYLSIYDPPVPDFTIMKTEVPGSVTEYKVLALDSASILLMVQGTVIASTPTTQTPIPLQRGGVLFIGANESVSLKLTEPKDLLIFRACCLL
PMI act satM6P: human PMI activators, high substrate, primary screen, biochemical, fluorescence intensity, near-saturating mannose 6-phosphate; Mannose-6-phosphate isomerase (Homo sapiens), P34949; coupled PMI enzyme assay, resazurin fluorescence, 20 min; active compounds read high; 1 = untreated enzyme, 0 = substrate-free blank; activation factor at 20 µM; hit rate 0.34% among 190,000; AID 1216, 2008;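 active = activation factor of 2 or more at 20 µM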
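assay system = human phosphomannose isomerase with PGI, G6PDH, diaphorase coupling enzymes | quantity = 15 ng/mL PMI | incubation = enzyme reaction with compound 20 min at room temperature | medium = HEPES pH 7.4 buffer with MgCl2 and Tween-20 | compound dosing = one concentration, 20 µM, in 1% DMSO | measured by = Diaphorase-driven resazurin-to-resorufin fluorescence, excitation 544, emission 590 nm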
G6PDH CS: L. mesenteroides G6PDH inhibitors, counter-screen for G6PDH-coupled screening assays, biochemical, Leuconostoc mesenteroides enzyme | inhibition, % at 5 µM | hit rate 0.12% among 200,000 | Purified L. mesenteroides G6PDH, diaphorase/resazurin coupled fluorescence, 45 min; in the data active = inhibition above about 50%
Diaph inh CS: diaphorase inhibitors and chemical oxidizers, primary screen, counter-screen for diaphorase-coupled primary assays, biochemical, uHTS, resorufin fluorescence; inhibition, % at 20 µM; AID 1217, 2008; diaphorase resazurin-to-resorufin fluorescence, NADH, 16 min; bacterial (C. kluyveri) enzyme, not human; hit rate 0.69% among 190,000;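 active = primary screen inhibition at 20 µM above a set limit, cut at about 50% in these data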
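Test system: Clostridium kluyveri diaphorase enzyme / Quantity: diaphorase at 0.14 U/mL in enzyme working solution / Incubation: 16-min room-temperature incubation before reading / Benchmarks: NADH-free wells as positive control, DMSO-only neutral wells / Signal: resorufin fluorescence 544/590 nm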
Numbers stand for hits; i = inactive; nt = no result shown.

SMILES	DTT redox prof	Diaph act CS	PMI activator	PMI act satM6P	G6PDH CS	Diaph inh CS
CCOC(=O)c1c(NC(=O)C2C3CCC(O3)C2C(=O)O)sc(C)c1-c1ccc(C)cc1 (stereo unspecified)	i	i	i	i	i	52
S=c1nc(-c2ccccc2)[nH]n1-c1ccccc1	i	i	i	i	i	i
S=c1nc2ccccc2c2nc(-c3ccccc3)[nH]n12	i	i	i	i	i	77
COc1ccc(NS(=O)(=O)c2cc(NC(=O)Cn3cnc4c3c(=O)n(C)c(=O)n4C)ccc2C)cc1	i	i	i	i	i	i
Cc1ccc2c(c1)N/C(=C(\C=C(/Cl)[N+](=O)[O-])[N+](=O)[O-])N2	i	i	i	i	i	75
O=c1cc2[nH]c3ccccc3c(=O)n2nc1-c1ccccc1	i	i	i	i	i	66
C/C(=N\Nc1nc(-c2ccccc2)cs1)c1cccs1	i	i	i	2.2	i	i
Nc1ccc2nn(-c3ccccc3)nc2c1	i	i	i	i	i	60.4
Cc1cc(Br)ccc1-n1[nH]c(C)c(C=Nc2cccc3nsnc23)c1=O	i	i	i	i	i	61
O=C(N/N=C/c1c(O)n(-c2ccc(Cl)cn2)c(=O)c2ccccc12)C1CC1	i	i	i	i	i	i
N#Cc1ccc(-c2ccc(OCC(=O)NCC(=O)Nc3ccc(F)c(F)c3F)cc2)cc1	i	i	i	i	i	i
COc1ccc(C(=O)NC(=S)NNC(=O)c2cnccn2)cc1OC	i	i	i	i	i	74
CC(C)CC(C(=O)Nc1ccc2c(c1)OCCO2)N1C(=O)c2ccccc2C1=O (stereo unspecified)	i	i	i	i	i	i
CCCC1=NN2C(=N)/C(=C\c3cc(C)n(-c4cccc(C)c4)c3C)C(=O)N=C2S1	i	i	i	i	i	i
COc1ccc(OC)c(NC(=O)NCCc2cccc(Cl)c2)c1	i	i	i	i	i	i
CCOc1ccc(C2=Nn3c(nnc3-c3ccccc3OC)SC2)cc1	i	i	i	i	i	i
Cc1ccc(C)c2[nH]c(=O)c(C(c3nnnn3CCc3ccccc3)N3CCOCC3)cc12 (stereo unspecified)	i	i	i	i	i	i
CCOC(=O)c1c(-c2cccc3ccccc23)csc1NC(=O)C1C2CCC(O2)C1C(=O)O (stereo unspecified)	i	i	i	i	i	i
Cc1ccc(SCCOCCN2CCc3ccccc3C2)cc1	i	i	i	i	i	i
O=C(NC1CCS(=O)(=O)C1)/C(=C/c1ccco1)NC(=O)c1ccccc1 (stereo unspecified)	i	i	i	i	i	54.9
O=C(/C=C/c1ccccc1)NC(=S)NNC(=O)c1cccnc1	i	i	i	i	i	81.2
CCNC(=S)NNc1nc(N2CCCCC2)nc(N2CCOCC2)n1	i	i	i	i	i	i
CC(C)n1c(SCC(=O)N2c3ccccc3Sc3ccccc32)nc2c1c(=O)n(C)c(=O)n2C	i	i	i	i	i	76
C/C(=N\NC(=O)CSCc1ccccc1Cl)c1cc(O)ccc1O	i	i	i	i	i	i
Nc1cc2nn(-c3ccccc3)nc2cc1Cl	i	i	i	i	54.9	81.2
SMILES	DTT redox prof	Diaph act CS	PMI activator	PMI act satM6P	G6PDH CS	Diaph inh CS
COc1ccc(C(=O)NCCSc2ccccc2)cc1	i	i	i	i	i	i
CN(C1=C(NC(=O)c2ccccc2)C(=O)c2ccccc2C1=O)C1CCS(=O)(=O)C1 (stereo unspecified)	i	i	i	i	i	59.2
c1ccc2c(-c3c[nH]c4ccccc34)c3ccccc3nc2c1	i	i	i	i	i	i
CCOC(=O)C1=C2NC(=O)c3ccccc3N2C(=O)C1	i	i	i	2	i	i
Oc1ccccc1/C=N/Nc1ncc(Br)cn1	i	i	i	i	58	i
COc1ccc(/C=C/C(=O)NC(=S)NNC(=O)Cc2cccs2)cc1OC	i	i	i	i	i	i
CC1(NC(=O)CC[N+](C)(C)CCO)CS(=O)(=O)CC1S(=O)(=O)[O-] (stereo unspecified)	i	i	i	i	i	i
CCCOC(=O)C(=O)NNc1ccccc1	i	i	i	2.9	i	i
CCN(CC)CCNc1cc(C)nc2c1C(=O)C(=O)C=C2N1CCCCC1	i	nt	nt	nt	51	nt
Cc1ccc(S(=O)(=O)NCc2ccc(C(=O)NCCN(Cc3ccccc3)C(C)C)cc2)cc1	i	i	i	i	i	i
CCCCCCCC(=O)N/N=C(/C)c1c(O)cc(C)oc1=O	i	i	i	i	i	i
O=C(NCc1ccccc1)c1sc(=S)n2c1[nH]c(=O)c1ccccc12	i	i	i	i	i	73
CC1(C(=O)NCc2ccc(Cl)c(Cl)c2)Oc2cccnc2NC1=O (stereo unspecified)	i	i	i	i	i	i
Cc1ccc(C2=NNC(c3cccc(F)c3)S2)cc1 (stereo unspecified)	i	i	i	2.1	i	i
CCOc1ccc2nc3c(cc2c1)CN(CCOC)C(=NCCOC)S3	i	i	i	i	i	i
Cc1ccc(C2C(C#N)=C(N)Oc3c2sc2ccccc32)o1 (stereo unspecified)	i	i	i	i	i	55
CC1=C(C)CC(C(=O)Nc2ccc(C(=O)N3CCOCC3)cc2)C(C(=O)O)C1 (stereo unspecified)	i	i	i	i	i	i
CCCCN(Cc1ccco1)C(=O)c1cc2c(=O)[nH]c3ccc(C)cc3c2s1	i	i	i	i	i	57
CC1OC2(C)OC(=N)C1(C#N)C(C#N)(C#N)C2c1ccccc1 (stereo unspecified)	i	i	i	i	i	i
COc1cc(OC)cc(C(=O)NC(=S)NNC(=O)c2cnccn2)c1	i	i	i	i	i	68
COc1ccc(-c2csc(NC(=O)/C(N=Nc3ccccc3)=C(\C)O)n2)cc1	i	nt	nt	nt	i	nt
S=c1nc(-c2sccc2OCc2ccc(Cl)cc2Cl)[nH][nH]1	i	i	i	i	i	54
Oc1ccc(/C=N/Nc2ccc3ccccc3c2)c(O)c1	i	i	i	i	i	i
